Experiments:
[1] = biological target: GABA-A receptor; anion channel; assay: Inhibition of radiolabeled antagonist [3H]-Ro- 15-1788 binding to benzodiazepine receptor from rat cortical membranes; assay type: cell membranes, Membrane
Method in brief: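 Rat (Sprague–Dawley, 250-300 g) cortical membranes, water-washed and frozen at -20 °C ≥18 h, then washed repeatedly in Krebs/HEPES pH 7.4. Nonspecific binding with 3 μM clonazepam. Filtration, scintillation counting.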

[2] = biological target: GABA-A receptor; anion channel (Rattus norvegicus) (UniProt O09028+P15431+P18506+P18508+P19969+P20236+P23574+P23576+P28471+P28473+P30191+P62813+P63079+P63138+Q91ZM7+Q9ES14); assay: Ratio of binding affinity to the GABA-A receptor in the presence and absence of GABA; assay type: protein-complex assay
Method in brief: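 [3H]-Ro 15-1788 displacement in washed rat cortical membranes (Krebs/HEPES pH 7.4, nipecotic acid 10^-4 M, 30 °C, 60 min) run with and without GABA at 0.3 mM. Nonspecific binding was defined by 3 μM clonazepam, and read-out was filtration with scintillation counting. The value is the ratio of the affinities obtained with GABA and without it.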

Structure (SMILES) | IC50 [1] [nM] | GABA shift [2]
CCCc1nc(-c2ncn3c2CN(C)C(=O)c2ccccc2-3)no1 | 34 | 2
CC(C)c1nc(-c2ncn3c2CN(C)C(=O)c2c(Cl)cccc2-3)no1 | 3.6 | 2.37
CC(C)c1noc(-c2ncn3c2CN(C)C(=O)c2c(Cl)cccc2-3)n1 | 14 | 1.86
CC(C)c1nc(-c2ncn3c2CN=C(c2ccccc2)c2ccccc2-3)no1 | 18 | 2.57
Cc1nc(-c2ncn3c2CN(C)C(=O)c2c(Cl)cccc2-3)no1 | 3.4 | 1.18
CCc1nc(-c2ncn3c2CN=C(c2ccccc2)c2c(Cl)cccc2-3)no1 | 2.8 | 1.65
Cc1noc(-c2ncn3c2CN(C)C(=O)c2cc(F)ccc2-3)n1 | 50 | 1.47
CC(C)c1noc(-c2ncn3c2CN=C(c2ccccc2)c2cc(Cl)ccc2-3)n1 | 120 | 1.06
Cc1noc(-c2ncn3c2CN=C(c2ccccc2Cl)c2ccccc2-3)n1 | 31 | 1.29
CCc1noc(-c2ncn3c2CN(C)C(=O)c2cc(F)ccc2-3)n1 | 105 | 2.34
CCCc1noc(-c2ncn3c2CN=C(c2ccccc2Cl)c2cc(Cl)ccc2-3)n1 | 34 | 2.92
CCc1noc(-c2ncn3c2CN(C)C(=O)c2cc(Cl)ccc2-3)n1 | 600 | 0.91
Cc1noc(-c2ncn3c2CN=C(c2ccccc2Cl)c2cc(Cl)ccc2-3)n1 | 110 | 2.28
CC(C)c1noc(-c2ncn3c2CN=C(c2ccccc2)c2c(Cl)cccc2-3)n1 | 7.2 | 1.91
CC(C)c1noc(-c2ncn3c2CN=C(c2ccccc2Cl)c2cc(Cl)ccc2-3)n1 | 45 | 1.81
CCCc1nc(-c2ncn3c2CN(C)C(=O)c2c(Cl)cccc2-3)no1 | 3.8 | 1.41
Cc1nc(-c2ncn3c2CN(C)C(=O)c2cc(F)ccc2-3)no1 | 21 | 1.53
CC(C)c1noc(-c2ncn3c2CN=C(c2ccccc2)c2ccccc2-3)n1 | 52 | 1.7
CCc1nc(-c2ncn3c2CN=C(c2ccccc2)c2ccccc2-3)no1 | 16 | 2.11
Cc1nc(-c2ncn3c2CN(C)C(=O)c2c(F)cccc2-3)no1 | 11 | 1.65
CCc1nc(-c2ncn3c2CN(C)C(=O)c2c(Cl)cccc2-3)no1 | 6.4 | 1.12
CCCc1nc(-c2ncn3c2CN(C)C(=O)c2cc(F)ccc2-3)no1 | 27 | 1.96
CCc1noc(-c2ncn3c2CN(C)C(=O)c2ccccc2-3)n1 | 51 | 1.79
CCc1nc(-c2ncn3c2CN(C)C(=O)c2cc(F)ccc2-3)no1 | 27 | 1.84
Cc1noc(-c2ncn3c2CN(C)C(=O)c2c(F)cccc2-3)n1 | 22 | 1.85
CC(C)c1nc(-c2ncn3c2CN=C(c2ccccc2)c2cc(Cl)ccc2-3)no1 | 53 | 2.89

Structure (SMILES) | IC50 [1] [nM] | GABA shift [2]
CC(C)c1noc(-c2ncn3c2CN=C(c2ccccc2)c2c(F)cccc2-3)n1 | 1.4 | 2.03
CCCc1nc(-c2ncn3c2CN(C)C(=O)c2c(F)cccc2-3)no1 | 14 | 1.7
Cc1nc(-c2ncn3c2CN=C(c2ccccc2)c2ccccc2-3)no1 | 7 | 1.56
CCc1noc(-c2ncn3c2CN=C(c2ccccc2)c2c(F)cccc2-3)n1 | 9.8 | 2.31
CCc1noc(-c2ncn3c2CN(C)C(=O)c2c(Cl)cccc2-3)n1 | 9.7 | 1.43
Cc1nc(-c2ncn3c2CN=C(c2ccccc2)c2c(Cl)cccc2-3)no1 | 1.3 | 1.44
CCCc1noc(-c2ncn3c2CN(C)C(=O)c2ccccc2-3)n1 | 120 | 2.08
CCCc1noc(-c2ncn3c2CN=C(c2ccccc2)c2ccccc2-3)n1 | 43 | 1.8
CCc1noc(-c2ncn3c2CN=C(c2ccccc2)c2cc(Cl)ccc2-3)n1 | 160 | 2
CCCc1noc(-c2ncn3c2CN=C(c2ccccc2)c2cc(Cl)ccc2-3)n1 | 120 | 2.57
CCCc1nc(-c2ncn3c2CN=C(c2ccccc2)c2cc(Cl)ccc2-3)no1 | 45 | 2.22
CCCc1noc(-c2ncn3c2CN(C)C(=O)c2c(F)cccc2-3)n1 | 24 | 1.94
CCCc1nc(-c2ncn3c2CN=C(c2ccccc2)c2c(F)cccc2-3)no1 | 5.3 | 2.06
Cc1noc(-c2ncn3c2CN=C(c2ccccc2)c2cc(Cl)ccc2-3)n1 | 180 | 1.84
CC(C)c1nc(-c2ncn3c2CN=C(c2ccccc2)c2c(F)cccc2-3)no1 | 6.1 | 2.08
CC(C)c1nc(-c2ncn3c2CN(C)C(=O)c2c(F)cccc2-3)no1 | 19 | 1.97
CCc1noc(-c2ncn3c2CN(C)C(=O)c2c(F)cccc2-3)n1 | 42 | 2.4
CC(C)c1nc(-c2ncn3c2CN(C)C(=O)c2ccccc2-3)no1 | 53 | 2.4
Cc1noc(-c2ncn3c2CN(C)C(=O)c2c(Cl)cccc2-3)n1 | 8.1 | 1.51
CCc1nc(-c2ncn3c2CN=C(c2ccccc2Cl)c2ccccc2-3)no1 | 13 | 1.48
CC(C)c1noc(-c2ncn3c2CN(C)C(=O)c2c(F)cccc2-3)n1 | 67 | 2.31
CCCc1nc(-c2ncn3c2CN=C(c2ccccc2Cl)c2cc(Cl)ccc2-3)no1 | 8.2 | 1.81
Cc1nc(-c2ncn3c2CN=C(c2ccccc2Cl)c2cc(Cl)ccc2-3)no1 | 20 | 1.83
CCCc1noc(-c2ncn3c2CN=C(c2ccccc2)c2c(Cl)cccc2-3)n1 | 5.2 | 1.85
CC(C)c1noc(-c2ncn3c2CN=C(c2ccccc2Cl)c2ccccc2-3)n1 | 31 | 1.83
Cc1noc(-c2ncn3c2CN(C)C(=O)c2ccccc2-3)n1 | 67 | 1.5

Structure (SMILES) | IC50 [1] [nM] | GABA shift [2]
CC(C)c1noc(-c2ncn3c2CN(C)C(=O)c2cc(F)ccc2-3)n1 | 100 | 1.86
CCCc1nc(-c2ncn3c2CN=C(c2ccccc2)c2c(Cl)cccc2-3)no1 | 3.9 | 1.7
Cc1nc(-c2ncn3c2CN=C(c2ccccc2)c2c(F)cccc2-3)no1 | 2.4 | 1.68
CCc1nc(-c2ncn3c2CN(C)C(=O)c2ccccc2-3)no1 | 22 | 1.8
CC(C)(C)OC(=O)c1ncn2c1C1CCCN1C(=O)c1c(Br)cccc1-2 (stereo unspecified) | 0.6 | 1.34
O=C(OCC1CC1)c1ncn2c1C1CCN1C(=O)c1c(Cl)cccc1-2 (stereo unspecified) | 4.2 | 1.7
CC(C)c1nc(-c2ncn3c2CN=C(c2ccccc2)c2c(Cl)cccc2-3)no1 | 6.9 | 1.82
Cc1nc(-c2ncn3c2CN=C(c2ccccc2Cl)c2ccccc2-3)no1 | 6.7 | 1.35
Cc1noc(-c2ncn3c2CN=C(c2ccccc2)c2c(F)cccc2-3)n1 | 8.3 | 1.84
CCCc1nc(-c2ncn3c2CN=C(c2ccccc2Cl)c2ccccc2-3)no1 | 12 | 1.68
CCc1nc(-c2ncn3c2CN=C(c2ccccc2)c2cc(Cl)ccc2-3)no1 | 44 | 2.43
Cc1nc(-c2ncn3c2CN(C)C(=O)c2ccccc2-3)no1 | 27 | 1.28
Cc1nc(-c2ncn3c2CN=C(c2ccccc2)c2cc(Cl)ccc2-3)no1 | 71 | 1.17
CCCc1noc(-c2ncn3c2CN(C)C(=O)c2cc(F)ccc2-3)n1 | 42 | 2
CCc1noc(-c2ncn3c2CN=C(c2ccccc2)c2ccccc2-3)n1 | 19 | 1.2
Cc1noc(-c2ncn3c2CN=C(c2ccccc2)c2c(Cl)cccc2-3)n1 | 3.4 | 1.67
CCc1noc(-c2ncn3c2CN=C(c2ccccc2Cl)c2cc(Cl)ccc2-3)n1 | 25 | 2.11
CC(C)c1nc(-c2ncn3c2CN(C)C(=O)c2cc(F)ccc2-3)no1 | 43 | 2.76
CCCc1noc(-c2ncn3c2CN(C)C(=O)c2c(Cl)cccc2-3)n1 | 6 | 1.53
CC(C)c1nc(-c2ncn3c2CN=C(c2ccccc2Cl)c2cc(Cl)ccc2-3)no1 | 12 | 2.79
CCc1noc(-c2ncn3c2CN=C(c2ccccc2)c2c(Cl)cccc2-3)n1 | 4.1 | 2.21
CC(C)c1nc(-c2ncn3c2CN=C(c2ccccc2Cl)c2ccccc2-3)no1 | 14 | 1.64
CCc1nc(-c2ncn3c2CN=C(c2ccccc2)c2c(F)cccc2-3)no1 | 7.5 | 1.82
CCc1nc(-c2ncn3c2CN(C)C(=O)c2c(F)cccc2-3)no1 | 15 | 1.44
CC(C)c1noc(-c2ncn3c2CN(C)C(=O)c2ccccc2-3)n1 | 105 | 2.19
CCc1nc(-c2ncn3c2CN=C(c2ccccc2Cl)c2cc(Cl)ccc2-3)no1 | 9.4 | 1.86
